Compound activity (PubChem BioAssay)
Dynein transport: blocks dynein driven cargo transport along microtubules; hit rate 0.47% among 220,000; AID 1381; z-score, hits read low; 3617.4 mouse cells, GR-EGFP nuclear translocation imaging; test concentration mostly 20 µM; stimulated with dexamethasone, 1 µM; hits give low values;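 active = plate z-score of nuclear minus cytoplasmic receptor signal below a set negative limit, without overly bright fluorescence or cell loss, cut at about -3.5 in these data, passing the limit was not always enough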;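 note: z-score of nuclear minus cytoplasmic ring GR-EGFP intensity difference per well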
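medium = tetracycline-free induction medium containing charcoal-stripped FBS | probe or stimulus = dexamethasone, 1.0 µM final | timing = 48 h induction, then 1 h compound, then 30 min agonist, 37 °C | detection = automated 10x imaging of fixed Hoechst-stained cells | read-out basis = nuclear versus cytoplasmic GR-EGFP signal, averaged per well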
Hsp70 activator: switches on Hsp70 transcription | HeLa Hsp70 promoter luciferase reporter, luminescence; scaled: vehicle 0, proteasome-inhibitor control 100% | activation, % at 10 µM | hit rate 0.04% among 200,000;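 active = activation above the mean across all tested compounds plus 3 SD, cutoff set per campaign, cut at about 5.5% in these data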;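 note: 100% = MG132 at 30 µM as the positive control and 0% = DMSO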
PGE2 EP2 inh: EP2 receptor (human) inhibition. P43116. C6 glioma cells expressing human EP2, cAMP TR-FRET; cells stimulated with saturating PGE2. inhibition, % at 25 µM. hit rate 0.52% among 260,000;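 active = percent inhibition above 40 after rounding to a whole number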;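 note: rat C6 glioma host cells with rolipram phosphodiesterase inhibitor present; the protocol text gives 20 µM as final concentration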
Target sequence (P43116 whole entry, looked up): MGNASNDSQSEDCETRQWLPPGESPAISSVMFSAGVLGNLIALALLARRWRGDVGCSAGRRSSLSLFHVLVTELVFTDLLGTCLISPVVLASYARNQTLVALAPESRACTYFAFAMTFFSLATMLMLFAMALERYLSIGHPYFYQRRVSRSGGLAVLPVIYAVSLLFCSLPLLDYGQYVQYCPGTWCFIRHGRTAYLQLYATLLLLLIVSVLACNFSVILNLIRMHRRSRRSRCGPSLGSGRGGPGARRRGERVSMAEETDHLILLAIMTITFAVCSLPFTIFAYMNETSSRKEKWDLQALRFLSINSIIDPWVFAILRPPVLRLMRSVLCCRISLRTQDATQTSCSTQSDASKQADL
EP2 modulator: EP2 receptor (human) modulation. P43116. EP2-expressing cells, cAMP HTRF FRET, PGE2 co-stimulation. induction, % at 25 µM. hit rate 0.83% among 260,000. AID 940;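 active = compounds whose cAMP rise, as percent of the full-agonist control response, exceeds 60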;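 note: rat C6 glioma line stably carrying human EP2 under a CMV promoter; the protocol text gives 20 µM as final concentration; 100% = response of wells given 1 µM PGE2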
Dynein inh conf: dynein cargo transport inhibition, confirmation. AID 463116. calls only at 20 µM. shares compounds with Dynein transport. 3617.4 GR-EGFP nuclear translocation imaging, dexamethasone-induced. hit rate 69% among 1,000;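 active = inhibition of receptor movement into the nucleus at or above a set limit in both runs, with normal cell brightness and cell count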;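 note: dexamethasone at 1 µM final in well for 30 min; nuclear minus cytoplasmic GR-EGFP mean intensity difference in channel 2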
* marks the source's active call; other numbers are inactive results. Sampled rows, rich in hits. Any-hit rate of the full collection: about 1.7%.

How did CCOC(=O)c1c(-c2ccc(C)o2)csc1NC(=O)CN1CCOCC1 do in these assays?
Dynein transport: -0.53; Hsp70 activator: 0; PGE2 EP2 inh: 11; EP2 modulator: 33

How did COCCCn1c(SCC(N)=O)nnc1-c1ccc(S(=O)(=O)N2CCCCC2)cc1 do in these assays?
PGE2 EP2 inh: 3; EP2 modulator: -11

How did COc1ccc([C@H]2CN(Cc3ccccc3)C[C@@H]2NC(=O)c2ccco2)cc1OC do in these assays?
PGE2 EP2 inh: 5; EP2 modulator: 0

How did Cn1c(=O)[nH]c(=O)c2c1nc([N+](=O)[O-])n2Cc1ccccc1 do in these assays?
Dynein transport: -4.9*; PGE2 EP2 inh: 16; EP2 modulator: -36; Dynein inh conf: active

Results for COc1ccc2cc(CN(Cc3ccc4c(c3)OCO4)CC(C)O)c(OC)nc2c1 (configuration not stated) ?
PGE2 EP2 inh: 7; EP2 modulator: -65

How did Cc1nc([N+](=O)[O-])c(Br)n1CC(=O)c1cccc([N+](=O)[O-])c1 do in these assays?
Dynein transport: -5.5*; Hsp70 activator: 0; PGE2 EP2 inh: 5; EP2 modulator: -20; Dynein inh conf: active

What do the screens show for `O=C(COc1ccc(S(=O)(=O)NC2CCCCC2)cc1)N1CCOCC1`?
PGE2 EP2 inh: 12; EP2 modulator: -25

Results for Cc1c(N=C2C=CC(=O)c3ccccc32)c(=O)n(-c2ccccc2)n1C ?
Dynein transport: -4.7*; Hsp70 activator: 0; PGE2 EP2 inh: 4; EP2 modulator: 8; Dynein inh conf: active

How did O=[N+]([O-])c1cc(S(=O)(=O)N2CCCCCC2)ccc1F do in these assays?
Dynein transport: -4.4*; Hsp70 activator: 0; PGE2 EP2 inh: 19; EP2 modulator: 12; Dynein inh conf: active

How did O=C(c1ccccn1)N1N=C2/C(=C/c3ccccc3)CCCC2C1c1ccccc1 (configuration not stated) do in these assays?
Dynein transport: -0.44; Hsp70 activator: 0; PGE2 EP2 inh: 10; EP2 modulator: 53

What do the screens show for `CCCCNc1ccc2c3c(cccc13)C(=O)N(CCCC)C2=O`?
Dynein transport: -6.1*; PGE2 EP2 inh: 5; EP2 modulator: 3; Dynein inh conf: active

What do the screens show for `Cc1nc([N+](=O)[O-])c(Br)n1CC(=O)c1ccc(F)cc1`?
Dynein transport: -6.1*; Hsp70 activator: 0; PGE2 EP2 inh: 8; EP2 modulator: -18; Dynein inh conf: active

Results for O=c1cc(O)c2ccc(O)cc2o1 ?
Dynein transport: 1.3; Hsp70 activator: 0; PGE2 EP2 inh: 10; EP2 modulator: 8

What do the screens show for `CN(C)c1ccc(/C=C2\N=C(c3ccc(Cl)c([N+](=O)[O-])c3)NC2=O)cc1`?
Dynein transport: -4.5; Hsp70 activator: 0; PGE2 EP2 inh: 7; EP2 modulator: 3; Dynein inh conf: active

How did O=C(c1ccc(Cl)cc1)c1c[nH]c(C(=O)C(Cl)(Cl)Cl)c1 do in these assays?
Dynein transport: -3.7*; Hsp70 activator: 0; PGE2 EP2 inh: 26; EP2 modulator: -2; Dynein inh conf: active

How did COc1ccc(-n2sc3c(c2=S)-c2cc(OC)ccc2NC3(C)C)cc1 do in these assays?
Dynein transport: -0.54; Hsp70 activator: 0; PGE2 EP2 inh: 12; EP2 modulator: 16

Results for CC(c1cccs1)N(Cc1ccco1)C(=S)Nc1ccccc1Cl (configuration not stated) ?
Dynein transport: -0.76; Hsp70 activator: 0; PGE2 EP2 inh: 11; EP2 modulator: 57

How did O=Nc1c(O)n(Cc2ccccc2)c2ccccc12 do in these assays?
Dynein transport: 0.66; PGE2 EP2 inh: 6; EP2 modulator: 41

Results for CS(=O)(=O)c1ccc(C(=O)OCc2nnc(-c3ccccc3)o2)cc1[N+](=O)[O-] ?
Dynein transport: -6.6*; Hsp70 activator: 0; PGE2 EP2 inh: 5; EP2 modulator: -50; Dynein inh conf: active

How did CCC(=O)CCC(=O)c1ccc2ccccc2c1 do in these assays?
Dynein transport: 1.8; Hsp70 activator: 0; PGE2 EP2 inh: 9; EP2 modulator: -22

What do the screens show for `O=C(c1ccc(F)cc1)C(CN1CCOCC1)c1ccccc1` (configuration not stated)?
Dynein transport: -6.1*; Hsp70 activator: 0; PGE2 EP2 inh: 8; EP2 modulator: 25; Dynein inh conf: active

Results for Cn1cc(C(N)=O)c2ccccc21 ?
Dynein transport: -0.54; Hsp70 activator: 0; PGE2 EP2 inh: 17; EP2 modulator: -13

What do the screens show for `O=C(c1sc2ccccc2c1Cl)N(CCCO)Cc1cc2cc3c(cc2[nH]c1=O)OCCO3`?
PGE2 EP2 inh: 13; EP2 modulator: -19

Results for CN(C)Cc1cc(C(C)(C)C)cc(CN(C)C)c1O ?
PGE2 EP2 inh: 18; EP2 modulator: 9

Results for C=CCNCCCOc1ccc(Cl)cc1C(C)(C)C ?
Dynein transport: -6.7*; Hsp70 activator: 0; PGE2 EP2 inh: 4; EP2 modulator: 19; Dynein inh conf: inactive

How did O=c1c(Cl)c(Cl)cnn1-c1ccccc1 do in these assays?
Dynein transport: -4.6*; Hsp70 activator: 2; PGE2 EP2 inh: 11; EP2 modulator: 11; Dynein inh conf: active

What do the screens show for `Cc1ccc(C(C[N+](=O)[O-])Sc2ccc(N)cc2)cc1` (configuration not stated)?
Dynein transport: -6.7*; PGE2 EP2 inh: 28; EP2 modulator: -37; Dynein inh conf: active

What do the screens show for `c1ccc2c(c1)C(=Nn1cnnc1)c1ccccc1-2`?
Dynein transport: 0.25; Hsp70 activator: 0; PGE2 EP2 inh: 28; EP2 modulator: -10

What do the screens show for `O=[N+]([O-])c1ccc(Sc2nnnn2-c2ccccc2)nc1`?
Dynein transport: -5.2*; Hsp70 activator: 0; PGE2 EP2 inh: 2; EP2 modulator: -32; Dynein inh conf: active

How did CN(Cc1ccccc1)c1nc2c(c(=O)[nH]c(=O)n2C)n1CCO do in these assays?
PGE2 EP2 inh: 12; EP2 modulator: 9

How did COC(=O)c1ccc(-c2ccco2)n1Cc1nc(-c2ccc(OC)c(OC)c2)oc1C do in these assays?
Dynein transport: -0.98; Hsp70 activator: 0; PGE2 EP2 inh: 9; EP2 modulator: 19

What do the screens show for `O=C1NC2(CCN(C(=O)c3ccc(CN4CCCCC4)cc3)CC2)Nc2ccccc21`?
PGE2 EP2 inh: 10; EP2 modulator: -14

What do the screens show for `Cc1[nH]c2ccccc2c1CN1CCc2ccccc2C1`?
Dynein transport: -3.8*; Hsp70 activator: 0; PGE2 EP2 inh: 7; EP2 modulator: -8; Dynein inh conf: inactive

Results for CC1CC(C)CN(CC(=O)N2CCC(n3nnc4ccccc4c3=O)CC2)C1 (configuration not stated) ?
PGE2 EP2 inh: 9; EP2 modulator: -14

Results for O=c1c2c3c(sc2ncn1-c1ccccc1)CCCCC3 ?
PGE2 EP2 inh: 13; EP2 modulator: -38
